Reference: ChEMBL document CHEMBL1138004, “Small molecule antagonists of the CCR2b receptor. Part 2: Discovery process and initial structure-activity relationships of diamine derivatives” (Bioorg Med Chem Lett, 2004)

Tests used:
[1] = target: T1, C-C chemokine receptor type 2 (Homo sapiens, UniProt P41597); conditions: 10 uM
Target sequence in this assay (P41597 whole entry, looked up): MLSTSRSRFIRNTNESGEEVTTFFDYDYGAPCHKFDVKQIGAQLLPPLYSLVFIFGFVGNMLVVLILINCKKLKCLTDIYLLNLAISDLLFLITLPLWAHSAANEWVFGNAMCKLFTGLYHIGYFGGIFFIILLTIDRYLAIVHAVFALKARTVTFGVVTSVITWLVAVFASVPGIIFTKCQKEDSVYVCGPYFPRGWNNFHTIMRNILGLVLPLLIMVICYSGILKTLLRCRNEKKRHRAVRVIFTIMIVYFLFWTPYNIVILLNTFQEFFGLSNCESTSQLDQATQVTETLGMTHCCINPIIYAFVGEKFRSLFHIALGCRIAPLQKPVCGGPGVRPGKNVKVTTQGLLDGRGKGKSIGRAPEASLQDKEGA

[2] = target: T1, C-C chemokine receptor type 2; experiment: Concentration required to inhibit [125I]MCP-1 binding to Chemokine receptor 2B
Method in brief: (§1)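 Radioligand binding with THP-1 cells as the receptor source and human 125I-MCP-1 as the tracer. Inhibition of tracer binding by test compounds was measured.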
Target sequence in this assay (P41597 whole entry): as the sequence (P41597 whole entry, looked up) above

[3] = target: T1, C-C chemokine receptor type 2; experiment: Inhibition of [125I]MCP-1 binding to Chemokine receptor 2B; not active
Method in brief: as §1
Target sequence in this assay (P41597 whole entry): as the sequence (P41597 whole entry, looked up) above

Structure (SMILES)	IC50 [2] [µM]	further results
O=C(CNC(=O)c1cccc(C(F)(F)F)c1)N[C@@H]1CCN(Cc2ccc(Cl)cc2)C1	0.18	inhibition [1]: 49%
Cc1csc(C(=O)NNC(=O)CN2CCC(NCCC(c3ccccc3)c3ccccc3)C2)c1 (stereo not given)	17	–
Cc1csc(C(=O)NNC(=O)CN2CCC(NCc3ccc(Cl)cc3)C2)c1 (stereo not given)	7.8	–
O=C(CCCC(=O)c1ccccc1)NC1CCN(Cc2ccc(Cl)cc2)C1 (stereo not given)	11	–
O=C(CCNC(=O)c1ccccc1)NC1CCN(Cc2ccc(Cl)cc2)C1 (stereo not given)	22	–
O=C(CNC(=O)c1cccc(C(F)(F)F)c1)NC1CCCN(Cc2ccc(Cl)cc2)C1 (stereo not given)	0.66	–
O=C(CNC(=O)c1ccccc1)NC1CCCN(Cc2ccc(Cl)cc2)C1 (stereo not given)	–	IC50 [3]: Not Active
O=C(CCCC(=O)c1ccccc1)NCC1CCN(Cc2ccc(Cl)cc2)CC1	50	–
O=C(CNC(=O)c1ccccc1)NCC1CCCN1Cc1ccc(Cl)cc1 (stereo not given)	66	–
O=C(CNC(=O)c1cccc(C(F)(F)F)c1)NC[C@H]1CCCN1Cc1ccc(Cl)cc1	0.57	–
O=C(CNC(=O)c1ccccc1)NC1CCN(Cc2ccc(Cl)cc2)C1 (stereo not given)	42	–
O=C(CCCC(=O)c1ccccc1)NC1CCCN(Cc2ccc(Cl)cc2)C1 (stereo not given)	87	–
O=C(CNC(=O)c1cccc(C(F)(F)F)c1)NCC1CCCN1Cc1ccc(Cl)cc1 (stereo not given)	2.3	–
Cc1csc(C(=O)NNC(=O)CNC2CCN(Cc3ccc(Cl)cc3)C2)c1 (stereo not given)	41	–
Cc1cccc(C(=O)NCC(=O)NCC2CCN(Cc3ccc(Cl)cc3)CC2)c1	5.5	–
O=C(CNC(=O)c1cccc(C(F)(F)F)c1)N[C@H]1CCN(Cc2ccc(Cl)cc2)C1	1.2	–
O=C(CNC(=O)c1cccc(C(F)(F)F)c1)NC1CCN(Cc2ccc(Cl)cc2)C1 (stereo not given)	0.37	–
O=C(CNC(=O)c1cccc(C(F)(F)F)c1)NC[C@@H]1CCCN1Cc1ccc(Cl)cc1	3.1	–
Cc1cccc(C(=O)NCC(=O)NCC2CCCN2Cc2ccc(Cl)cc2)c1 (stereo not given)	14	–
O=C(CCNC(=O)c1ccccc1)NCC1CCCN1Cc1ccc(Cl)cc1 (stereo not given)	40	–
O=C(CCNC(=O)c1ccccc1)NC1CCCN(Cc2ccc(Cl)cc2)C1 (stereo not given)	74	–
O=C(CNC(=O)c1cccc(C(F)(F)F)c1)NCC1CCN(Cc2ccc(Cl)cc2)CC1	0.7	–
Cc1cccc(C(=O)NCC(=O)NC2CCCN(Cc3ccc(Cl)cc3)C2)c1 (stereo not given)	17	–
Cc1cccc(C(=O)NCC(=O)NC2CCN(Cc3ccc(Cl)cc3)C2)c1 (stereo not given)	6.9	–
O=C(CNC(=O)c1ccccc1)NCC1CCN(Cc2ccc(Cl)cc2)CC1	11	–
Cc1csc(C(=O)NNC(=O)CN2CCCC2CNCCC(c2ccccc2)c2ccccc2)c1 (stereo not given)	26	–
O=C(CCCC(=O)c1ccccc1)NCC1CCCN1Cc1ccc(Cl)cc1 (stereo not given)	19	–
Cc1csc(C(=O)NNC(=O)CNC2CCN(CCC(c3ccccc3)c3ccccc3)C2)c1 (stereo not given)	33	–
O=C(CCNC(=O)c1ccccc1)NCC1CCN(Cc2ccc(Cl)cc2)CC1	64	–
